# Experimental data of several laboratories.
# Lines come from different studies, so protocols differ.
# EGFR L858R/T790M: Epidermal growth factor receptor (EGFR, Homo sapiens, UniProt P00533, L858R/T790M)
# EGFR del746-750: Epidermal growth factor receptor (EGFR, Homo sapiens, UniProt P00533, del746-750)
# EGFR L858R: Epidermal growth factor receptor (EGFR, Homo sapiens, UniProt P00533, L858R)
# EGFR: Epidermal growth factor receptor (EGFR, Homo sapiens, UniProt P00533)
# EGFR T790M: Epidermal growth factor receptor (EGFR, Homo sapiens, UniProt P00533, T790M)
# EGFR G719C: Epidermal growth factor receptor (EGFR, Homo sapiens, UniProt P00533, G719C)
# EGFR G719S: Epidermal growth factor receptor (EGFR, Homo sapiens, UniProt P00533, G719S)
# EGFR L861Q: Epidermal growth factor receptor (EGFR, Homo sapiens, UniProt P00533, L861Q)
Compound,target,effect on,action,method,concentration,quantity,result
C=CC(=O)Nc1cc(Nc2nc(N3CCc4sccc4C3)c3cccnc3n2)c(OC)cc1N(C)CCN(C)C,EGFR L858R/T790M,enzyme activity,inhibitor,ELISA,0.1 µM,inhibition,19.2%
N[C@@H]1CCN(c2nccc(-c3cnn4ncccc34)n2)C1,EGFR del746-750,binding,,,1 µM,remaining binding,100%
COc1cc(N(C)CCN(C)C)c(NC(=O)/C=C/C(C)C)cc1Nc1nc(Nc2cnn(C)c2)c2sccc2n1,EGFR L858R/T790M,enzyme activity,inhibitor,ELISA,0.1 µM,inhibition,34.6%
C[C@H]1CCN(c2nccc(-c3cnn4ncccc34)n2)C1,EGFR L858R/T790M,binding,,,1 µM,remaining binding,80%
Cc1ccc(NC(=O)c2ccc(C)c(C(F)(F)F)c2)cc1C#Cc1nn(C2CCC(O)CC2)c2ncnc(N)c12 (centres unmarked),EGFR L858R,cell-free assay,,,10 µM,remaining signal,21%
CCN1CCN(Cc2ccc(C(=O)Nc3ccc(C)c(Oc4ccc5c(c4)CC(=O)N5)c3)cc2C(F)(F)F)CC1,EGFR del746-750,binding,,competition with immobilised ligand,1 µM,remaining binding,99%
CC(C)[C@@H]1NC(=O)[C@H](CCCNC(=N)N)NC(=O)[C@H](Cc2ccc(O)cc2)NC(=O)[C@H](C(C)C)NC(=O)[C@H](C(C)C)NC(=O)[C@H](CCCNC(=N)N)NC(=O)[C@H](CC(=O)O)NC(=O)[C@H](CC(=O)O)NC(=O)CCNC(=O)[C@H](Cc2ccc(O)cc2)NC(=O)[C@H](Cc2ccc(O)cc2)NC(=O)[C@H](Cc2ccccc2)NC(=O)[C@@H](Cc2ccc(O)cc2)NC(=O)CSC[C@@H](C(=O)NCC(N)=O)NC(=O)CCNC1=O,EGFR,binding,,SPR,,kon,258000 M⁻¹ s⁻¹
CN(C)c1ncc(F)c(-c2cnn3ncccc23)n1,EGFR,binding,,,1 µM,remaining binding,82%
CCC(=O)Nc1cc(Nc2nc(N3CCc4sccc4C3)c3cccnc3n2)c(OC)cc1N(C)C,EGFR L858R/T790M,enzyme activity,inhibitor,ELISA,0.1 µM,inhibition,6%
O=C(O)[C@@H]1[C@@H](Cn2nnc3ccccc3c2=O)CC[C@H]1C(=O)c1ccc(OCCC2CCOCC2)cc1,EGFR T790M,cell-free assay,,competition with immobilised ligand,1 µM,remaining binding,94%
O=C1Nc2ccc(Cl)cc2C1=Cc1cc(Cl)c(O)c(Cl)c1,EGFR,cell-free assay,,,0.5 µM,remaining signal,93.5%
O=C(Nc1cccnn1)N1CC(C/C=C/c2cncc(Oc3ccc(C(F)(F)F)cn3)n2)C1,EGFR G719C,cell-free assay,,competition with immobilised ligand,1 µM,remaining binding,100%
Cc1ccc(C(=O)Nc2ccc(CN3CCN(C)CC3)c(C(F)(F)F)c2)cc1C#Cc1cnc2cccnn12,EGFR T790M,cell-free assay,,,23.5 nM,remaining signal,94%
COc1cc(-c2cc(-c3ccc(N4CCNCC4)cc3)cnc2N)cc(OC)c1OC,EGFR L858R,enzyme activity,inhibitor,,1 µM,inhibition,76%
O=C(Nc1cnn(-c2csc(C(=O)NC3COC3)c2)c1)Nc1c(F)cccc1Cl,EGFR,enzyme activity,inhibitor,,5 µM,remaining activity,89.4%
CC1CCCN1c1nccc(-c2cnn3ncccc23)n1 (centres unmarked),EGFR G719C,binding,,,1 µM,remaining binding,100%
Nc1ncnc2occ(-c3ccc(NC(=O)Nc4cc(C(F)(F)F)ccc4F)cc3)c12,EGFR G719C,cell-free assay,,,20 µM,remaining signal,4.2%
C=CC(=O)Nc1cc(Nc2nc(N3CCc4sccc4C3)c3cccnc3n2)c(OC)cc1N1CCN(CC)CC1,EGFR L858R/T790M,enzyme activity,inhibitor,ELISA,0.1 µM,inhibition,23.4%
COc1cnc(Nc2cccc(S(N)(=O)=O)c2)nc1N1CCN(c2ccccc2)C(=O)C1,EGFR,binding,,competition with immobilised ligand,1 µM,remaining binding,100%
Cc1cnc(Nc2ccc(C(=O)N3CCC(N4CCCC4)CC3)cc2)nc1-c1cc2ccccc2s1,EGFR,binding,,competition with immobilised ligand,1 µM,remaining binding,83%
Cc1ccc(Nc2nccc(N(C)c3ccc4c(C)n(C)nc4c3)n2)cc1S(N)(=O)=O,EGFR,cell-free assay,,,0.5 µM,remaining signal,91%
Nc1ncc2c(n1)-c1c([nH]c3ccc(C#CC4CC4)cc13)CCCC2,EGFR del746-750,binding,,competition with immobilised ligand,1 µM,remaining binding,72%
COc1cc(Nc2c(C#N)cnc3cc(OCCCN4CCN(C)CC4)c(OC)cc23)c(Cl)cc1Cl,EGFR,cell-free assay,,,0.5 µM,remaining signal,3.84%
C[C@@H]1CN(c2cc(-c3nn(C)c4ccc(OC5(C)CC5)cc34)ncn2)C[C@H](C)O1,EGFR L858R,cell-free assay,,competition with immobilised ligand,1 µM,remaining binding,95%
c1cnn2ncc(-c3ccnc(N4CCC45COC5)n3)c2c1,EGFR L858R,binding,,,1 µM,remaining binding,84%
O=C(NCCCN1CCOCC1)c1ccc(Nc2ncc(Cl)c(-c3ccc(Cl)s3)n2)cc1,EGFR L858R/T790M,binding,,competition with immobilised ligand,1 µM,remaining binding,55%
CN(C)c1ncnc(-c2ccc3nc(Nc4cc(CN5CCN(C(=O)CC(F)(F)F)CC5)ccn4)[nH]c3c2)c1Cl,"Epidermal growth factor receptor (EGFR, Homo sapiens, UniProt P00533, del747-750/T751S)",cell-free assay,,competition with immobilised ligand,1 µM,remaining binding,88%
CN(CCCC(F)(F)F)c1nccc(-c2cnn3ncccc23)n1,EGFR G719S,binding,,,1 µM,remaining binding,98%
CC/C(=N\NC(=O)NCc1cccc(O)c1)c1ccc(O)c(C)c1O,"Epidermal growth factor receptor (EGFR, Homo sapiens, UniProt P00533, del746-750/T790M)",enzyme activity,inhibitor,,0.1 µM,inhibition,-0.8%
CCOc1cc2ncnc(Nc3cccc(Br)c3)c2cc1OCC,EGFR,cell-free assay,,,0.5 µM,remaining signal,2.02%
Nc1cnc(N2CCc3cc(S(=O)(=O)Nc4c(F)cc(Cl)cc4F)cc(N4CCCC4=O)c32)nc1,EGFR G719S,cell-free assay,,competition with immobilised ligand,1 µM,remaining binding,75%
Cc1cnn2ncc(-c3ccnc(N(C)C)n3)c2c1,EGFR L861Q,binding,,,1 µM,remaining binding,70%
COc1cc2ncnc(Nc3ccc(Oc4ccccc4)c(C)c3C)c2cc1OC,EGFR L858R/T790M,enzyme activity,inhibitor,,1 µM,inhibition,17%
CC(C)[C@@H]1NC(=O)[C@H](CCCNC(=N)N)NC(=O)[C@H](Cc2ccc(O)cc2)NC(=O)[C@H](C(C)C)NC(=O)[C@H](C(C)C)NC(=O)[C@H](CCCNC(=N)N)NC(=O)[C@H](CC(=O)O)NC(=O)[C@H](CC(=O)O)NC(=O)[C@H](C)NC(=O)[C@H](Cc2ccc(O)cc2)NC(=O)[C@H](Cc2ccc(O)cc2)NC(=O)[C@H](Cc2ccccc2)NC(=O)[C@@H](Cc2ccc(O)cc2)NC(=O)CSC[C@@H](C(=O)NCC(N)=O)NC(=O)CC(c2ccccc2)NC1=O (some centres unmarked),EGFR,binding,,SPR,,kon,40200 M⁻¹ s⁻¹
Cc1cc(NC(=O)c2cccc3cc(-c4cccc5[nH]nc(N)c45)ccc23)ccc1F,EGFR L858R,enzyme activity,inhibitor,,0.1 µM,activity vs control,112%
O=C(c1ccc(Nc2nccc(-c3cc4ccccc4s3)n2)cc1)N1CCC(N2CCCC2)CC1,"Epidermal growth factor receptor (EGFR, Homo sapiens, UniProt P00533, del752-759)",binding,,competition with immobilised ligand,1 µM,remaining binding,93%
COc1cc2ncnc(Nc3ccc(Oc4ccccc4)cc3C)c2cc1OC,EGFR L861Q,enzyme activity,inhibitor,,1 µM,inhibition,76%
O=C(c1ccc(Nc2ncc(Cl)c(-c3ccc(Cl)s3)n2)cc1)N1CCC(N2CCCC2)CC1,EGFR T790M,binding,,competition with immobilised ligand,1 µM,remaining binding,63%
CCS(=O)(=O)c1cc2cc(C[C@](O)(CC(C)(C)c3ccc(F)cc3C(N)=O)C(F)(F)F)[nH]c2cn1,EGFR T790M,cell-free assay,,competition with immobilised ligand,1 µM,remaining binding,78%
CN(c1nccc(-c2cnn3ncccc23)n1)C1CC1,EGFR G719S,binding,,,1 µM,remaining binding,100%
C[C@H](c1ccnc(Nc2nc3ccc(-c4cc(N(C)C)ncn4)cc3[nH]2)c1)N1CCN(C(=O)CC(F)(F)F)CC1,"Epidermal growth factor receptor (EGFR, Homo sapiens, UniProt P00533, A750P/del747-749)",cell-free assay,,competition with immobilised ligand,0.1 µM,remaining binding,89%
Cc1cnc(NC2CCOCC2)nc1-n1cnc(C(=O)NC(CN)c2cc(F)cc(Cl)c2)c1 (centres unmarked),EGFR T790M,enzyme activity,inhibitor,radiometric,1 µM,remaining activity,98%
CC(=O)c1c(NS(C)(=O)=O)c2cc(-c3ccc(Cl)cc3)c(-c3ccc(Cl)cc3Cl)nc2n(C)c1=O,EGFR L861Q,cell-free assay,,competition with immobilised ligand,1 µM,remaining binding,100%
CC(C)(C)c1nc2c(s1)c1nc(N)ncc1c1ccc(NS(=O)(=O)c3c(F)cccc3F)c(F)c12,EGFR,enzyme activity,inhibitor,radiometric,1 µM,remaining activity,104%
